Activity calls are given as the source filed them.
What was measured:
Staphylococcus aureus = assay: Antimicrobial activity against Staphylococcus aureus at 100 ug/disc by standard disc dassay; assay type: functional
GLI56 = assay: Cytotoxicity against human GLI56 cells assessed as reduction in cell viability up to 10 uM by Cell-Titer Glo assay; assay type: functional, cell-based
How it was run: (§1)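 Viability read by CellTiter-Glo: reagent added 1:1 to the well medium, plates kept in foil and shaken 2 min at room temperature, paused 2 min, then shaken 2 min more, and luminescence measured. Compounds were tested at concentrations up to 10 μM. Sphaeropsidin A served as positive control and a DMSO blank as negative control.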

Candida albicans = assay: Antimicrobial activity against Candida albicans at 100 ug/disc by standard disc dassay; assay type: functional
Escherichia coli = assay: Antimicrobial activity against Escherichia coli at 100 ug/disc by standard disc dassay; assay type: functional
Bacillus subtilis = assay: Antimicrobial activity against Bacillus subtilis at 100 ug/disc by standard disc dassay; assay type: functional
MDA-MB-231 = assay: Cytotoxicity against human MDA-MB-231 cells assessed as reduction in cell viability up to 10 uM by Cell-Titer Glo assay; assay type: functional, cell-based; how it was run: as §1
D453 (Homo sapiens) = assay: Cytotoxicity against human D453 cells assessed as reduction in cell viability up to 10 uM by Cell-Titer Glo assay
Cryptococcus neoformans = assay: Antimicrobial activity against Cryptococcus neoformans at 100 ug/disc by standard disc dassay; assay type: functional

Measured: Activity

COC(=O)c1cc(OC)cc(O)c1C1=C2CC3(COc4cc(OC)cc(C(=O)OC)c4C3=O)C(=O)C(C(C)=O)=C2C=C(C)O1 (centres undefined)
inactive: all assays above

COC(=O)c1cc(OC)cc(O)c1C(=O)c1cc(C(C)=O)c(O)c(C(=O)c2c(O)cc(OC)cc2C(=O)OC)c1
inactive: all assays above

COC(=O)c1cc(OC)cc(O)c1C(=O)c1cc(C(C)=O)c2oc3cc(OC)cc(C(=O)OC)c3c(=O)c2c1
inactive: all assays above

Source: ChEMBL document CHEMBL4033608, “Benzophenone and Fimetarone Derivatives from the Coprophilous Fungus Delitschia confertaspora” (J Nat Prod, 2017)
